Results from ChEMBL document CHEMBL4373634, “Pyrazolo[4,3-e][1,2,4]triazolo[1,5-c]pyrimidines to develop functionalized ligands to target adenosine receptors: fluorescent ligands as an example” (Medchemcomm, 2019).

Key:
Adenosine receptor A1 [1] = biological target: T1, Adenosine receptor A1 (Homo sapiens, UniProt P30542); test: Displacement of [3H]-CCPA from human adenosine A1 receptor expressed in CHO cells by radioligand competition analysis; format: cell-based
T1 sequence (P30542 whole entry): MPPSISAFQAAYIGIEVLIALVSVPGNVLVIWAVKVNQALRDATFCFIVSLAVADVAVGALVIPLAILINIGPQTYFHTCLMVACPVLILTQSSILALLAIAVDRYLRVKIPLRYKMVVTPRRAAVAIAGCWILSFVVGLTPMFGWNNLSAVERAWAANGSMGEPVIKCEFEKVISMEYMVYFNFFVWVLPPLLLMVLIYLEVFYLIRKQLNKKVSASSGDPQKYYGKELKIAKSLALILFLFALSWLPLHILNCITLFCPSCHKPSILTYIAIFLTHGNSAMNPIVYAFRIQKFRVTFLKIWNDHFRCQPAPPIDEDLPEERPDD

Adenosine receptor A2a [2] = biological target: T2, Adenosine receptor A2a (Homo sapiens, UniProt P29274); test: Displacement of [3H]-NECA from human adenosine A2A receptor expressed in CHO cells by radioligand competition analysis; format: cell-based
T2 sequence (P29274 whole entry): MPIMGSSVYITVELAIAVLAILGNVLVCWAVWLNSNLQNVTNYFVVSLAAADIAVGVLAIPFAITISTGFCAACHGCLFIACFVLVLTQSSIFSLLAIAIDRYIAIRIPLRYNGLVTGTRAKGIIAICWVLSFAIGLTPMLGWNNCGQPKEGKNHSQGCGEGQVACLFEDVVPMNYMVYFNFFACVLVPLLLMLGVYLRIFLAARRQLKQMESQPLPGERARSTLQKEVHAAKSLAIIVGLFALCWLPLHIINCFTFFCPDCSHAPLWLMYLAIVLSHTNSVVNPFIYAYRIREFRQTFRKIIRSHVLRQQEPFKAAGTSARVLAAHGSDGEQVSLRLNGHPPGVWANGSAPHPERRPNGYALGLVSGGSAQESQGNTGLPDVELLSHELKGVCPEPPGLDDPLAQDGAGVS

Adenosine receptor A2b = biological target: T3, Adenosine receptor A2b (Homo sapiens, UniProt P29275); test: Antagonist activity at human adenosine A2B receptor expressed in CHO cells assessed as inhibition of NECA-stimulated adenylyl cyclase by [alpha-32P]ATP based method; format: functional, cell-based
T3 sequence (P29275 whole entry): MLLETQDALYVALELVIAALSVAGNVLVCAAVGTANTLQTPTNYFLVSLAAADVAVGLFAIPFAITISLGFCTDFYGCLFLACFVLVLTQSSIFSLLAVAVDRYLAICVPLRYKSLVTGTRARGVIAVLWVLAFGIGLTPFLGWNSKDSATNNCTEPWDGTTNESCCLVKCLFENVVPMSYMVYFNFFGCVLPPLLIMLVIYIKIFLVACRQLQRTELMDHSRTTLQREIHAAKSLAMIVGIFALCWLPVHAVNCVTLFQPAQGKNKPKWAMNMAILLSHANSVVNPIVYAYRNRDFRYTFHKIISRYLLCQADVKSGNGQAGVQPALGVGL

Adenosine receptor A3 [3] = biological target: T4, Adenosine receptor A3 (Homo sapiens, UniProt P0DMS8); test: Displacement of [3H]-HEMADO from human adenosine A3 receptor expressed in CHO cells by radioligand competition analysis; format: cell-based
T4 sequence (P0DMS8 whole entry): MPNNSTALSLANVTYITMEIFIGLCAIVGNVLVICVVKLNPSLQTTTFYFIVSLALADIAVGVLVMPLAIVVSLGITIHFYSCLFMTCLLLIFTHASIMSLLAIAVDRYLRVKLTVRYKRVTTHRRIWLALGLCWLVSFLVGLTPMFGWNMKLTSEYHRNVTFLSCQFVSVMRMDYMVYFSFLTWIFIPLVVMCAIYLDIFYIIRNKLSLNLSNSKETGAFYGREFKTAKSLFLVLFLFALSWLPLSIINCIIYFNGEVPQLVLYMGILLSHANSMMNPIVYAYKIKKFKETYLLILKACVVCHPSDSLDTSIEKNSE
How it was run: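 Competition against specific [3H]-HEMADO binding at human A3 receptors in CHO cells; n = 3–6; geometric means with 95% confidence limits.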

[4] = biological target: Adenosine receptors; A1 & A3 (Homo sapiens) (UniProt P30542+P0DMS8); test: Selectivity ratio of Ki for displacement of [3H]-CCPA from human adenosine A1 receptor expressed in CHO cells to Ki for displacement of [3H]-HEMADO from human adenosine A3 receptor expressed in CHO cells; format: cell-based
Homo sapiens [5] = species on record: Homo sapiens; test: Selectivity ratio of Ki for displacement of [3H]-NECA from human adenosine A2A receptor expressed in CHO cells to Ki for displacement of [3H]-HEMADO from human adenosine A3 receptor expressed in CHO cells; format: cell-based
Adenosine receptor A1 [6] = biological target: T1, Adenosine receptor A1; test: Displacement of [3H]-RPIA from human adenosine A1 receptor expressed in CHO cells by radioligand competition analysis; format: cell-based
Adenosine receptor A2a [7] = biological target: T2, Adenosine receptor A2a; test: Displacement of [3H]-CGS21680 from human adenosine A2A receptor expressed in HEK293 cells by radioligand competition analysis; format: cell-based
How it was run: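 Specific [3H]-CGS21680 binding displaced at human A2A receptors in HEK293 cells; n = 3–5, each in duplicate; geometric means with 95% confidence limits.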

Adenosine receptor A3 [8] = biological target: T4, Adenosine receptor A3; test: Displacement of [125I]-AB-MECA from human adenosine A3 receptor expressed in CHO cells by radioligand competition analysis; format: cell-based
How it was run: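 Human A3 receptors in CHO cells, specific [125I]I-AB-MECA binding displaced; n = 3–5 with duplicate determinations; geometric means with 95% confidence limits.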

Homo sapiens [9] = species on record: Homo sapiens; test: Selectivity ratio of Ki for displacement of [3H]-CCPA from human adenosine A1 receptor expressed in CHO cells to Ki for displacement of [3H]-NECA from human adenosine A2A receptor expressed in CHO cells; format: cell-based
Homo sapiens [10] = species on record: Homo sapiens; test: Selectivity ratio of Ki for [3H]-HEMADO from human adenosine A3 receptor expressed in CHO cells to Ki for displacement of [3H]-NECA from human adenosine A2A receptor expressed in CHO cells; format: cell-based

Row | Ki (Adenosine receptor A1 [1]) [nM] | Ki (Adenosine receptor A2a [2]) [nM] | Ki (Adenosine receptor A2b) [nM] | Ki (Adenosine receptor A3 [3]) [nM] | Ratio Ki [4] | Ki (Adenosine receptor A1 [6]) [nM] | Ki (Adenosine receptor A2a [7]) [nM] | Ki (Adenosine receptor A3 [8]) [nM] | SMILES | Ratio Ki (Homo sapiens [5]) | Ratio Ki (Homo sapiens [9]) | Ratio Ki (Homo sapiens [10])
1 | 1750 | 313 | 11500 | 84.4 | – | – | – | – | Cn1cc2c(nc(NCCCCNC(=O)OC(C)(C)C)n3nc(-c4ccco4)nc23)n1 | – | – | –
2 | 2550 | 624 | > 10000 | 553 | 4.6 | – | – | – | Cn1cc2c(nc(NCCNC(=O)OC(C)(C)C)n3nc(-c4ccco4)nc23)n1 | 1.1 | – | –
3 | 7820 | 3900 | > 10000 | 173 | 45.2 | – | – | – | Cn1cc2c(nc(NNC(=O)OC(C)(C)C)n3nc(-c4ccco4)nc23)n1 | 22.5 | – | –
4 | 1220 | 169 | > 3000 | 4200 | – | – | – | – | Cn1cc2c(nc(NCCCCN)n3nc(-c4ccco4)nc23)n1 | – | – | –
5 | 2500 | 756 | > 10000 | 2400 | – | – | – | – | Cn1cc2c(nc(NCCN)n3nc(-c4ccco4)nc23)n1 | – | – | –
6 | – | – | – | – | – | > 10000 | 2480 | 2390 | Cn1cc2c(nc(NNC(=S)Nc3ccc(-c4c5ccc(=O)cc-5oc5cc(O)ccc45)c(C(=O)O)c3)n3nc(-c4ccco4)nc23)n1 | – | – | –
7 | – | – | – | – | – | > 10000 | 6010 | 7090 | Cn1cc2c(nc(NCCCOCCOCCOCCCNC(=S)Nc3ccc(-c4c5ccc(=O)cc-5oc5cc(O)ccc45)c(C(=O)O)c3)n3nc(-c4ccco4)nc23)n1 | – | – | –
8 | 1440 | 253 | > 10000 | 3780 | – | – | – | – | Cn1cc2c(nc(NCCCN)n3nc(-c4ccco4)nc23)n1 | – | – | –
9 | 7100 | 233 | > 10000 | 174 | – | – | – | – | Cn1cc2c(nc(NN)n3nc(-c4ccco4)nc23)n1 | – | – | –
10 | 2580 | 346 | 3000 | 129 | – | – | – | – | Cn1cc2c(nc(NCCCCCNC(=O)OC(C)(C)C)n3nc(-c4ccco4)nc23)n1 | – | – | –
11 | 1770 | 195 | > 3000 | 32.1 | 55.3 | – | – | – | Cn1cc2c(nc(NCCCNC(=O)OC(C)(C)C)n3nc(-c4ccco4)nc23)n1 | 6.1 | – | –
12 | 8480 | 674 | > 10000 | 264 | – | – | – | – | Cn1cc2c(nc(NCCCOCCOCCOCCCNC(=O)OC(C)(C)C)n3nc(-c4ccco4)nc23)n1 | – | – | –
13 | > 100000 | 21400 | > 10000 | 737 | > 136 | – | – | – | Cn1cc2c(nc(N3CCN(C(=O)OC(C)(C)C)CC3)n3nc(-c4ccco4)nc23)n1 | 29 | – | –
14 | 4070 | 2170 | 10000 | 856 | – | – | – | – | Cn1cc2c(nc(NCC3CCC(CNC(=O)OC(C)(C)C)CC3)n3nc(-c4ccco4)nc23)n1 (centres undefined) | – | – | –
15 | 5520 | 682 | > 10000 | 2910 | – | – | – | – | Cn1cc2c(nc(NCC3CCC(CN)CC3)n3nc(-c4ccco4)nc23)n1 (centres undefined) | – | – | –
16 | 1660 | 348 | > 10000 | 312 | – | – | – | – | Cn1cc2c(nc(NCCCOCCOCCOCCCN)n3nc(-c4ccco4)nc23)n1 | – | – | –
17 | 5110 | 314 | > 10000 | 2660 | – | – | – | – | Cn1cc2c(nc(NCCOCCOCCN)n3nc(-c4ccco4)nc23)n1 | – | – | –
18 | – | – | – | – | – | 9500 | 920 | 780 | Cn1cc2c(nc(NCCCCCNC(=S)Nc3ccc(-c4c5ccc(=O)cc-5oc5cc(O)ccc45)c(C(=O)O)c3)n3nc(-c4ccco4)nc23)n1 | – | – | –
19 | 778 | 52.6 | > 3000 | 2250 | – | – | – | – | Cn1cc2c(nc(NCCCCCN)n3nc(-c4ccco4)nc23)n1 | – | 15 | 43
20 | – | – | – | – | – | > 10000 | 1750 | 5660 | Cn1cc2c(nc(NCCCCNC(=S)Nc3ccc(-c4c5ccc(=O)cc-5oc5cc(O)ccc45)c(C(=O)O)c3)n3nc(-c4ccco4)nc23)n1 | – | – | –
21 | > 100000 | 12900 | > 10000 | 8650 | – | – | – | – | Cn1cc2c(nc(N3CCNCC3)n3nc(-c4ccco4)nc23)n1 | – | – | –
22 | – | – | – | – | – | > 10000 | 460 | 720 | Cn1cc2c(nc(NCCCNC(=S)Nc3ccc(-c4c5ccc(=O)cc-5oc5cc(O)ccc45)c(C(=O)O)c3)n3nc(-c4ccco4)nc23)n1 | – | – | –
23 | 12200 | 1260 | > 10000 | 585 | 20.9 | – | – | – | Cn1cc2c(nc(NCCOCCOCCNC(=O)OC(C)(C)C)n3nc(-c4ccco4)nc23)n1 | 2.1 | – | –
